High-throughput results from PubChem.
Platelet DG rel = modulates dense granule release in human platelets; human platelet-rich plasma, SFLLRN dense granule ATP release, luminescence; inhibition, %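 (compounds screened at 7.5 µM in platelet-rich plasma)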; actives 0.22% (n = 300,000);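 active = mean replicate score, as percent of positive control, at or above 50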
SENP1 FRET inh = SENP1 (human) catalytic domain inhibition; recombinant SENP1 catalytic domain, CyPet-SUMO1-YPet FRET cleavage; inhibition, % at 10 µM; actives 0.21% (n = 360,000);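 active = inhibition at least 30% at 10 µM, raw YFP signal under a set limit, fluorescence ratio 0.5 to 1.5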;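 also: 0% = enzyme with DMSO and 100% = no enzyme wells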
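Material – human SENP1 catalytic domain · Input – SENP1 enzyme, 20 pM final · Compound dosing – single concentration of 10 µM compound, 0.5% DMSO final · Timing – enzyme reaction for 50 min at room temperature, dark · Measured by – FRET fluorescence in CFP and YFP emission channels · Control set – no-enzyme wells low, DMSO-plus-enzyme wells high control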
SENP6 inh = inhibitors of human SENP6 protease. AID 2599. actives 1.8% (n = 330,000). Q9GZR1. Recombinant SENP6 catalytic domain, aminoluciferin luminescence. inhibition, % at 10 µM;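 active = inhibition above about 50% at the single tested dose, limit read from the data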;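 also: plate controls were DMSO wells with enzyme for no effect and DMSO wells lacking enzyme for full effect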
Target sequence (Q9GZR1 628-1112 limits assumed): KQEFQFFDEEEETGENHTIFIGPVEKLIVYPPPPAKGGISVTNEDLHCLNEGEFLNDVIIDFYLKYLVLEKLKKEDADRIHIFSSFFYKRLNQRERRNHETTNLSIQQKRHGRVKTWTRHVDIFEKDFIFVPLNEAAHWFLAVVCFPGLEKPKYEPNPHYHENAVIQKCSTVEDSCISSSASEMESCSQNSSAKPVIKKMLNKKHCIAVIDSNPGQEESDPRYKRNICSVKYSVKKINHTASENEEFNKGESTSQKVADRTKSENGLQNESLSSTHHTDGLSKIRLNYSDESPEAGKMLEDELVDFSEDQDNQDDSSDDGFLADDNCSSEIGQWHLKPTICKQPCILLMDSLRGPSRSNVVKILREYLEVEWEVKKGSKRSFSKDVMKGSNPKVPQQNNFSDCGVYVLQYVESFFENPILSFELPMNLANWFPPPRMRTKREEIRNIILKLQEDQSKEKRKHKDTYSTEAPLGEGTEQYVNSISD
SENP8 block-1 = SENP8 protease inhibition; Q96LD8; purified SENP8, Z-RLRGG-aminoluciferin cleavage, luminescence; inhibition, % at 10 µM; actives 1.2% (n = 330,000); in the data active = inhibition above about 50%
SENP7 inh = SENP7 protease inhibition. Q9BQF6. recombinant SENP7, Z-RLRGG-aminoluciferin luminescence, 40 min. inhibition, % at 5 µM. actives 1.5% (n = 330,000). AID 434973;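 active = inhibition above about 50% at the single test dose, limit read from the data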;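 also: plate controls were DMSO with enzyme for no effect and no enzyme buffer wells for full effect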
SENP8 block-2 = SENP8 (human) protease inhibition; Q96LD8; recombinant SENP8, Nedd8 substrate fluorescence; inhibition, % at 20 µM; actives 0.64% (n = 360,000); AID 602440; in the data active = inhibition mostly above about 40%, no sharp cut-off; inactive = mostly below about 27%
* = called active by the depositor; i = inactive; nt = not tested or not shown. Hits are enriched below; roughly 2.6% of the tested compounds scored in any of these assays.

SMILES	Platelet DG rel	SENP1 FRET inh	SENP6 inh	SENP8 block-1	SENP7 inh	SENP8 block-2
Cc1ccc(S(=O)(=O)/N=C(\c2ccc(F)cc2)n2c(C)nc3ccccc32)cc1	51.7*	3.9	4.4	4.6	-1.9	28.0
COc1ccc(C(=O)COC(=O)c2cccnc2SC)cc1	1.9	3.6	27.3	29.2	70.5*	2.8
CCC(CN(C)C)Oc1cc(NCc2ccccc2)c2ncn(C(C)C)c2c1 (stereo unspecified)	nt	-30.5	-4.9	82.9*	86.7*	12.4
COc1ccc(Cc2c3cc(OC)c(OC)cc3cc[n+]2C)cc1OC	0.9	0.8	20.3	13.7	-5.8	59.9*
CCOc1cc(/C=C2\SC(=S)N(NC(=O)c3cccnc3)C2=O)ccc1O	3.7	50.3*	-11.9	8.4	-2.1	17.0
Cc1occc1C(=O)Nc1cccc(C(=O)NCc2ccccc2)c1	6.4	2.0	-28.6	-5.7	-8.5	4.2
Brc1ccc(N=Nc2ccc3ccccc3n2)cc1	69.0*	-1.4	97.2*	95.9*	99.6*	28.6
Cc1cnc(C=O)c2cccc([N+](=O)[O-])c12	nt	-2.6	nt	nt	nt	12.7
CC(C)Nc1nc(NC(C)(C)C)nc(Oc2ccc(=O)n(-c3ccccc3)n2)n1	59.7*	-1.0	-23.2	4.9	0.3	22.2
Cc1ccc(C(=O)N/N=C/c2ccc3c(c2)OCO3)o1	14.2	-1.7	61.4*	35.5	58.9*	-124.6
O=[N+]([O-])c1cc(C(F)(F)F)ccc1N1CCN(S(=O)(=O)c2ccc3ccccc3c2)CC1	2.5	4.2	-10.1	-2.3	0.4	40.0*
O=C(N/N=C/c1ccc(Br)cc1)c1ccc(Br)o1	-2.5	2.8	86.4*	65.1*	76.5*	18.7
CCOC(=O)c1c(C)c(-c2ccccc2)n(CC(=O)N2CCCC2)c1C	55.7*	2.3	-6.4	-12.8	16.6	6.9
O=C1c2ccccc2C(=O)N1/N=C/c1ccc(O)c(O)c1O	17.7	19.0	nt	nt	nt	83.3*
O=[N+]([O-])c1cccc(-c2nc(-c3cccs3)c(-c3cccs3)[nH]2)c1	2.4	6.8	-4.1	1.7	-4.0	-217.7
CC1=NN(c2ccccc2)C(=O)C1N=Nc1cccc(O)c1 (stereo unspecified)	-6.2	1.0	5.3	4.0	-4.0	27.3
O=C(Cc1cccs1)Nc1cccc([N+](=O)[O-])c1	-7.0	-4.8	4.5	3.1	2.4	20.8
COc1cccc(NC(=O)CN2CCC(NC(=O)c3ccccc3C)CC2)c1	nt	-0.9	nt	nt	nt	6.4
O=C(Nc1ccccn1)c1cccs1	0.8	-2.8	3.7	-1.0	8.8	22.2
Cc1cc(O)c(S(=O)(=O)c2ccccc2)c(C)c1NS(=O)(=O)c1ccccc1	-5.9	-4.6	-9.6	-9.5	-11.1	10.2
O=C(Nc1nc2ccccc2[nH]1)c1ccc([N+](=O)[O-])cc1	16.4	-46.0	42.7	14.6	84.9*	23.4
Cc1cccc(CN2CCN(C(C)C(=O)NC(C)c3ccccc3)CC2)c1 (stereo unspecified)	22.7	-4.4	-7.7	-6.0	-0.3	7.4
COc1ccc(N2CCN(CCNC(=O)CCCn3c(=O)[nH]c4cc(Cl)ccc4c3=O)CC2)cc1	-5.4	0.3	-11.9	-6.1	-8.1	52.8*
Cc1nc2sccn2c(=O)c1S(=O)(=O)N1CCN(c2cccc(Cl)c2)CC1	54.4*	-1.1	-14.5	-7.8	11.8	6.9
N#Cc1ccsc1NC(=O)COC(=O)c1ccc(NC(N)=O)cc1	-4.7	-1.8	49.9	73.3*	68.8*	-1.9
SMILES	Platelet DG rel	SENP1 FRET inh	SENP6 inh	SENP8 block-1	SENP7 inh	SENP8 block-2
Nc1ccc2c(c1)C(=O)C(=O)c1ccccc1-2	-14.7	4.5	88.7*	97.2*	98.1*	141.9*
N#Cc1ccsc1NC(=O)C1CC(=O)N(Cc2ccccc2)C1 (stereo unspecified)	1.0	-13.2	-5.6	2.0	-4.0	2.8
O=C1C=C(c2ccccc2)C(=O)N1Nc1ccccc1	61.2*	-2.7	-13.1	1.5	-2.8	23.0
Cc1[nH]n(-c2ccccc2)c(=O)c1C(C[N+](=O)[O-])c1ccc(Br)cc1 (stereo unspecified)	7.2	2.8	34.9	25.4	41.3	87.7*
CCCN1/C(=C2/SC(=S)N(CC)C2=O)C=Cc2ccccc21	6.8	5.9	-2.3	3.4	9.0	41.3*
CCOC(=O)Oc1ccc(C(=O)OCCCN(C)C)cc1OC	1.6	3.7	-19.5	-8.0	-6.7	18.3
CCOC(=O)/C=C(\C)Sc1cc(O)c2ccccc2c1O	nt	3.8	nt	nt	nt	48.5*
Cc1cccc(-n2ncc3c(N4CCCC4)ncnc32)c1	5.7	-1.0	40.7	28.9	25.0	9.2
Oc1ccc(/C=N/Nc2nccnc2Cl)c(O)c1	135.3*	-1.3	95.9*	96.4*	100.5*	-122.1
CN(CC(=O)c1c(N)n(C)c(=O)n(C)c1=O)c1ccccc1	-0.2	-5.9	11.7	0.3	5.1	15.0
COc1ccc(N=Cc2oc3ccc4ccccc4c3c2O)cc1	4.9	-25.1	2.9	-18.5	-6.9	-58.2
COC(=O)CCc1c(C)c(C(=O)c2ccc(F)cc2)c2ccccn12	3.4	-2.7	-15.1	0.8	-6.9	2.9
O=C(NNC(=O)c1ccc2ccccc2c1O)c1cccs1	0.1	-1.2	26.1	9.0	-1.8	-196.1
COc1cc(/C=C2/C(=O)NN(c3cccc(C)c3)C2=O)cc([N+](=O)[O-])c1O	2.4	2.9	13.5	2.1	5.4	48.4*
C[C@H](CO)N1C[C@H](C)[C@@H](CN(C)Cc2ccc3c(c2)OCO3)Oc2ccc(NS(C)(=O)=O)cc2C1=O	nt	-0.3	-0.4	9.7	-2.5	2.9
Cn1cccc1/C=C1\SC(=S)N(Nc2ccccc2)C1=O	2.8	-96.4	18.1	4.7	14.9	42.7*
Cc1ccccc1-c1nc(CS(=O)(=O)CC(=O)N2CCc3ccccc32)c(C)o1	58.0*	-0.7	1.4	3.4	1.0	5.8
CCCCN1C(=O)/C(=C/C=C2/CC(C)(C)CN2C)SC1=S	2.0	-26.8	6.4	-0.9	5.2	46.5*
O=C1CCCC/C1=C\Nc1ccc(C(=O)O)c(O)c1	33.2	-1.9	61.8*	36.0	21.5	-7.2
COc1ccc2nc(NC(=O)c3ccccc3[N+](=O)[O-])sc2c1	3.1	-0.4	11.7	0.7	-1.2	15.2
Oc1ccc(/C=N/N2CCOCC2)c(O)c1O	-0.1	4.3	14.1	-1.9	-7.8	63.2*
Cc1ccccc1-n1c(C)cc(/C=N/Nc2ccc([N+](=O)[O-])cn2)c1C	5.3	6.9	-10.1	-7.3	4.4	60.5*
COc1ccccc1N1CCN(/N=C/c2cc(OC)c(O)c(OC)c2)CC1	-19.2	3.3	-9.6	-3.1	-5.9	14.0
COc1ccc(C2CC=C(C(C)=O)CN2S(=O)(=O)c2ccc(Cl)cc2)cc1 (stereo unspecified)	nt	0.1	nt	nt	nt	-13.9
C[C@@H]1CC2=C(C(=O)OC(C)(C)O2)[C@H](c2ccc(Cl)cc2)O1	nt	1.1	nt	nt	nt	10.0
